Assay outcomes: PubChem, Johns Hopkins Ion Channel Center
KCNK3 inh – human KCNK3 channel inhibition, primary screen | O14649 | CHO-KCNK3 thallium flux, FluxOR fluorescence; active compounds read low | B-score at 10 µM | 340,000 tested, 0.84% active;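 active = B-score under library mean minus 4 SD, starting fluorescence ratio at most library mean plus 5 SD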;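 note: more negative B-score means stronger inhibition of thallium flux through KCNK3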
Kir21 block – blocks the mouse Kir2.1 inward-rectifier potassium channel; HEK293-Kir2.1, FluxOR thallium flux fluorescence; active compounds read low; 310,000 tested, 0.85% active; B-score at 10 µM; P35561;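 active = fluorescence ratio B-score at or below minus 3 SD of library scores, with starting-brightness B-score within 2 SD, cut at about -4.2 in these data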;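 note: channel flux triggered by added potassium and thallium sulfate stimulus; B-score of peak minus minimum fluorescence over baseline after thallium stimulus; more negative B-score means stronger Kir2.1 block with less thallium influx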
KCNQ1 inh – human KCNQ1 channel inhibition; AID 2642; CHO-K1 KCNQ1, FluxOR thallium flux fluorescence; active compounds read high; 310,000 tested, 1.3% active; B-score at 10 µM; P51787;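 active = compounds whose thallium flux B-score, printed positive for inhibition, exceeds three library SD while starting fluorescence stays within three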;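 note: channel opened by potassium depolarization with thallium stimulus after 20 min compound exposure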
Target sequence (P51787 whole entry, looked up): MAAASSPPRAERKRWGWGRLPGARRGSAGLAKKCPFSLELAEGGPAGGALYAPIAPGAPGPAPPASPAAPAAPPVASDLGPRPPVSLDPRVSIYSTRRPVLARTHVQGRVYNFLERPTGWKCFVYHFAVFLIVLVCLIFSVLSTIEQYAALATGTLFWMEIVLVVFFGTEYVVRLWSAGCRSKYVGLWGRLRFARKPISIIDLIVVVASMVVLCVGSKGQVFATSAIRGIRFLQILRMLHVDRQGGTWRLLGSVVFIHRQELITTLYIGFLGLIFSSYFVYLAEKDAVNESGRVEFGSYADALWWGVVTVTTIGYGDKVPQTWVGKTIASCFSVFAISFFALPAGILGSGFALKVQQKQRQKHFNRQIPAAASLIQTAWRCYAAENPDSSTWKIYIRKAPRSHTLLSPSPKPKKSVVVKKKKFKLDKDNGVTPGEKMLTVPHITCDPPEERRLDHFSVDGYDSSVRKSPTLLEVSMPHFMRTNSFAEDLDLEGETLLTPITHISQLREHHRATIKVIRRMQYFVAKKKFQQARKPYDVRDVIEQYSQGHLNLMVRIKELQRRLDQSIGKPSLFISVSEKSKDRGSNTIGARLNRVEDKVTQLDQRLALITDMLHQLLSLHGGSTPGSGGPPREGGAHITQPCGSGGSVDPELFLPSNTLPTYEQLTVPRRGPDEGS
KCNQ1 pot – human KCNQ1 channel potentiation or activation; CHO-K1 KCNQ1, thallium flux FluxOR fluorescence; active compounds read high; B-score at 10 µM; 310,000 tested, 0.35% active; AID 2648;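 active = fluorescence ratio B-score, a plate-corrected score, at least three library SD, with initial intensity B-score within 5 SD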
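assay system = KCNQ1-transfected CHO-K1 cells | medium = assay buffer with matched DMSO | probe or stimulus = depolarizing K+/Tl+ stimulus, K2SO4 and Tl2SO4 each 12.5 mM in 5x stock | dosing = single dose | incubation = dye 90 min, compound 20 min, room temperature | detection = kinetic FluxOR fluorescence, 10 s baseline plus 110 s post-stimulus | evaluation = ratio B score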
KCNK9 inh – inhibitors of human KCNK9 two-pore domain potassium channel. Q9NPC2. 310,000 tested, 1.2% active. AID 488922. HEK293 KCNK9, FluxOR thallium flux fluorescence; active compounds read low. B-score at 10 µM;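 active = ratio B-score over 3 SD below the library mean, with starting fluorescence within 5 SD of its mean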;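 note: negative B-score means less thallium flux so channel inhibition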
hERG rescue – compounds protecting human hERG from proarrhythmic drug block | Q12809 | CHO-hERG, FluxOR thallium flux, dofetilide IC70 present | activation (rescue from dofetilide block), less the hit threshold, % at 10 µM | 310,000 tested, 0.51% active | AID 1511;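 active = activation above the mean of controls blocked by dofetilide plus 5 SD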;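 note: thallium influx through hERG after potassium depolarization seen as dye fluorescence rise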
KCNK9 block conf – human KCNK9 inhibitor confirmation. shares compounds with KCNK9 inh. inhibition, % at 10 µM. AID 492992. HEK293 KCNK9 cells, FluxOR thallium flux fluorescence. 4,900 tested, 43% active;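 active = thallium signal inhibited by more than 5 SD of the compound-free buffer control wells, on both duplicate plates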
Kir2-1 spec – tests whether KCNK9 modulators also affect mouse Kir2.1; shares compounds with KCNK9 inh; Kir2.1 cells, FluxOR thallium flux fluorescence; inhibition, % at 10 µM; 4,900 tested, 4% active;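 active = thallium signal drop more than 5 SD beyond the mean of the no-compound control wells, seen in both duplicate plates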;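 note: signal is fluorescence rise after thallium addition divided by baseline fluorescence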
KCNK9 uninduced – second check of KCNK9 modulator effects in non-induced HEK293 cells | shares compounds with KCNK9 inh | FluxOR thallium flux | inhibition, % at 10 µM | 4,900 tested, 40% active | AID 492997;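 active = thallium signal drop beyond 5 SD of the untreated control mean, on both duplicate plates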
Each line names hits and unclear results; the compound was inactive in the other large screens (follow-up assays come after a bar, where shown). An excerpt weighted towards active compounds, which were near 3.8% of everything screened.

CCOC(=O)c1cccc(N/C=C/C(=O)c2ccc(OC)c(OC)c2)c1	KCNK9 inh -16.4 | KCNK9 block conf 76.0% | Kir2-1 spec inactive | KCNK9 uninduced 38.5%
CCOC(=O)CC[C@H](NC(=O)Cn1cnc2c(NCc3ccccc3)ncnc21)C(=O)OCC	none (no result: Kir21 block, KCNQ1 inh, KCNQ1 pot, KCNK9 inh, hERG rescue)
COc1ccc(CCC(=O)N2CCN(S(=O)(=O)c3cccc(Cl)c3)CC2)cc1	none (no result: Kir21 block, KCNQ1 inh, KCNQ1 pot, KCNK9 inh, hERG rescue)
Cc1ccc(NC2=C(NC(=O)c3ccccc3)C(=O)c3ccccc3C2=O)cc1Cl	none
Cc1cccc(N2CCN(Cc3nc(-c4ccc(F)cc4F)oc3C)CC2)n1	none | KCNK9 block conf inactive | Kir2-1 spec inactive | KCNK9 uninduced inactive
CC(C)(C)n1nnnc1C(c1cccnc1)N(Cc1ccccc1)Cc1cccs1 (stereo not drawn)	KCNK9 inh -12.7 | KCNK9 block conf 45.5% | Kir2-1 spec inactive | KCNK9 uninduced 52.5%
COc1cc(N2CCCC2)c(OC)cc1/C=C(/C#N)c1cccc(F)c1	KCNK3 inh -10.5, KCNQ1 inh 7, KCNK9 inh -12.4 | KCNK9 block conf 61.0% | Kir2-1 spec 35.0% | KCNK9 uninduced 50.0%
CCCNC(=O)C(Cc1ccc(C(F)(F)P(=O)(OCC)OCC)cc1)NC(=O)c1ccc(C#N)cc1 (stereo not drawn)	none (no result: Kir21 block, KCNQ1 inh, KCNQ1 pot, KCNK9 inh, hERG rescue)
COc1ccc(-c2[nH]ncc2/C=C(/C#N)C(=O)NC2CCCCCC2)cc1	none | KCNK9 block conf inactive | Kir2-1 spec inactive | KCNK9 uninduced inactive
COC(=O)c1cnn(-c2ccc(Cl)cc2)c1/C=N/NC(N)=S	none
COc1ccc(-c2c(-c3ccc(C#N)cc3)oc(=O)c3cc(OC)c(OC)cc23)cc1	none (no result: Kir21 block, KCNQ1 inh, KCNQ1 pot, KCNK9 inh, hERG rescue)
CSc1ncccc1C(=O)N1CCCC(N2CCN(c3ccccc3F)CC2)C1 (stereo not drawn)	none
CN1c2ccccc2-c2nc3ccccc3n2C1c1cccs1 (stereo not drawn)	KCNK9 inh -8.6 | KCNK9 block conf 38% | Kir2-1 spec inactive | KCNK9 uninduced 42%
Fc1ccc(N2Cc3ccsc3C=N2)cc1	none
COc1ccc(NC(=O)CCCn2cc([N+](=O)[O-])cn2)cc1	none
O=C/C=C/c1c(-c2ccccc2)cc2oc3ccccc3cc1-2	none
NC(=NC1CCCCC1)NS(=O)(=O)c1ccccc1	none
CCn1cnc2c1c(=O)n(Cc1nnc3n1-c1ccccc1SC3)c(=O)n2Cc1ccccc1	none | KCNK9 block conf inactive | Kir2-1 spec inactive | KCNK9 uninduced inactive
O=C(c1ccc2ccccc2c1)C1CCCN(C(=O)c2cnccn2)C1 (stereo not drawn)	none | KCNK9 block conf inactive | Kir2-1 spec inactive | KCNK9 uninduced inactive
Cc1nnc(-c2ccccc2)c(=O)n1/N=C/c1c(O)ccc2ccccc12	KCNQ1 inh 8, KCNK9 inh -8.84 | KCNK9 block conf 38.5% | Kir2-1 spec inactive | KCNK9 uninduced 34.0%
COc1ccc(S(=O)(=O)N2CCOCC2)cc1NC(=O)CSc1nnc2c(n1)[nH]c1ccccc12	none
Cc1ccc(/C=N/N2CCN(C3c4ccccc4-c4ccccc43)CC2)s1	none | KCNK9 block conf inactive | Kir2-1 spec inactive | KCNK9 uninduced inactive
CC(C)(C)c1ccc(Cn2c(=N)n(CC(O)c3ccco3)c3ccccc32)cc1 (stereo not drawn)	KCNK3 inh -11.8, Kir21 block -6.23, KCNQ1 inh 9, KCNK9 inh -11 | KCNK9 block conf 40.0% | Kir2-1 spec 43.0% | KCNK9 uninduced 26.0%
O=C(CCc1ccc(CCC(=O)c2cccs2)s1)c1cccs1	KCNK9 inh -11 | KCNK9 block conf 57% | Kir2-1 spec inactive | KCNK9 uninduced 38%
CC(C)N(Cc1nc(-c2ccccc2)no1)C(=O)CN1C(=O)c2ccccc2C1=O	none
O=C(CCSCc1ccccc1Cl)NCc1cccs1	hERG rescue 5.0 | KCNK9 block conf inactive | Kir2-1 spec inactive | KCNK9 uninduced inactive
Cc1ccc(S(=O)(=O)CCC(=O)OC(C)c2nnc(-c3cccs3)o2)cc1 (stereo not drawn)	none (no result: Kir21 block, KCNQ1 inh, KCNQ1 pot, KCNK9 inh, hERG rescue)
N#CC(c1ccccc1)C1CCN(Cc2ccccc2)CC1 (stereo not drawn)	Kir21 block -5.2 | KCNK9 block conf inactive | Kir2-1 spec inactive | KCNK9 uninduced inactive
Cc1ccc(CN(C)C(=O)c2c(C)nn(-c3ccccc3)c2C)cc1	none | KCNK9 block conf inactive | Kir2-1 spec inactive | KCNK9 uninduced inactive
CCOC(=O)CC(=O)CSc1nc2c(sc(=S)n2-c2ccc(OCC)cc2)c(=O)[nH]1	none
CCCCn1c(N)c(N(CC(C)C)C(=O)CSc2nn(-c3ccc(F)cc3)c(=S)s2)c(=O)[nH]c1=O	none (no result: Kir21 block, KCNQ1 inh, KCNQ1 pot, KCNK9 inh, hERG rescue)
Cc1cc2c(=O)n(CC(=O)N3CCN(c4ccccc4)CC3)cnc2s1	none (no result: Kir21 block, KCNQ1 inh, KCNQ1 pot, KCNK9 inh, hERG rescue)
Cc1cccnc1Nc1nc(-c2ccccc2)cs1	none | KCNK9 block conf inactive | Kir2-1 spec inactive | KCNK9 uninduced 26.0%
COc1cccc(C(=O)NCC(=O)N/N=C/c2cn[nH]c2-c2ccccc2)c1	none
Cc1oc(-c2ccccc2Cl)nc1Cn1cccc1C1=NC(c2ccccc2)CO1 (stereo not drawn)	KCNQ1 inh 6, KCNK9 inh -13 | KCNK9 block conf 54% | Kir2-1 spec inactive | KCNK9 uninduced 52%
CC(=O)N1N=C(c2ccc3ccccc3c2)OC1(C)C	none
COc1ccc(NC(=O)c2oc3ccccc3c2NC(=O)c2ccco2)cc1	KCNK9 inh -9.06 | KCNK9 block conf inactive | Kir2-1 spec inactive | KCNK9 uninduced inactive
CC(C)(C)n1nnnc1C(c1ccc(Cl)cc1)N(Cc1cccnc1)Cc1ccco1 (stereo not drawn)	KCNK3 inh -10.1, KCNQ1 inh 6, KCNK9 inh -14.4 | KCNK9 block conf 52.0% | Kir2-1 spec inactive | KCNK9 uninduced 39.0%
CCOC(=O)c1nc(Nc2cc(Cl)ccc2OC)c2ccccc2n1	KCNK9 inh -13 | KCNK9 block conf 46% | Kir2-1 spec inactive | KCNK9 uninduced inactive
CSc1cccc(NC(=O)C2CCN(C(=O)c3ccccc3C)CC2)c1	none | KCNK9 block conf inactive | Kir2-1 spec inactive | KCNK9 uninduced inactive
CC(C)CN1C(=O)C(=Nc2cccnc2)c2ccccc21	none
COc1ccc(NC2CCCN(C(=O)c3ccc(OC)o3)C2)cc1 (stereo not drawn)	none | KCNK9 block conf inactive | Kir2-1 spec inactive | KCNK9 uninduced inactive
O=C(c1sc2ccccc2c1Cl)N1CCN(c2ccc(F)cc2)CC1	none | KCNK9 block conf inactive | Kir2-1 spec inactive | KCNK9 uninduced inactive
CN(C)/C=N/c1nc(-c2ccc3ccccc3c2)cs1	none | KCNK9 block conf inactive | Kir2-1 spec inactive | KCNK9 uninduced inactive
